Experimental data of several laboratories.
Lines come from different studies, so protocols differ.
Cell line: HEL
Effect on: cell growth or viability

SMILES | time | CC50 [µM]
CCOP(=O)(OCC)[C@@H]1C[C@@H](n2cc(Cn3ccc(NC(C)=O)nc3=O)nn2)ON1C (racemic) | 72 h | > 100
CC(C)CNC(=O)[C@H](C)NC(=O)[C@@]1(Cc2ccccc2)CCN1C(=O)OCc1ccccc1 | 72 h | > 100
CCOP(=O)(OCC)[C@@H]1C[C@H](n2cc(-c3nccn3C)nn2)ON1C | 72 h | > 100
CCCCCCCCCCCCCCCCOCCCOP(=O)(O)COCCn1cnc2c(=O)[nH]c(=O)[nH]c21 | 72 h | 10
Nc1nc2c(ncn2COCCO)c(=O)[nH]1 | – | 440
C[C@H](NC(=O)[C@]1(Cc2ccccc2)CCN1C(=O)OCc1ccccc1)C(=O)NCc1ccccc1 | 72 h | 42
CCOP(=O)(OCC)[C@@H]1C[C@@H](n2cc(Cn3ccc(=O)[nH]c3=O)nn2)ON1C (racemic) | 72 h | > 100
O=c1[nH]c(=O)c2ncn(CC(CO)OCP(=O)(O)O)c2[nH]1 (racemic) | 72 h | ≥ 300
C[C@H](NC(=O)[C@@]1(Cc2ccccc2)CCN1C(=O)OCc1ccccc1)C(=O)N(C)C | 72 h | > 100
CCOP(=O)(OCC)[C@H]1C[C@@H](Cn2c(=O)n(C(=O)c3ccccc3)c(=O)c3ccccc32)ON1C | – | > 100
